This note sets out measurements from ChEMBL document CHEMBL2146419, “Effects of polyphenol compounds on influenza A virus replication and definition of their mechanism of action” (Bioorg Med Chem, 2012).

For data set [1], the system named is MDCK. The data set can be described thus: Cytotoxicity against dog MDCK cells assessed as loss of cell viability incubated for 24 hrs followed by compound wash out measured after 24 hrs by trypan blue exclusion assay. Type of data set: cell-based, Canis lupus familiaris. A digest of the protocol:
(§1)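 Confluent MDCK monolayers plated at 2×10^5/ml were treated after 24 h with compound at 5–40 μg/ml and incubated a further 24 h. Assessed by microscopic examination of morphology, Trypan blue exclusion for viability, and cell counts for multiplication rate.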

For data set [2], the system named is MDCK. The data set can be described thus: Cytotoxicity against dog MDCK cells assessed as morphological alterations incubated for 24 hrs followed by compound wash out measured after 24 hrs by microscopic analysis. Type of data set: cell-based, Canis lupus familiaris. A digest of the protocol:
as §1

Data set [3] deals with MDCK. The data set can be described thus: Cytotoxicity against dog MDCK cells assessed as modification of cell multiplication rate incubated for 24 hrs followed by compound wash out measured after 24 hrs by cell counting analysis. The data set is classed as cell-based, Canis lupus familiaris. A digest of the protocol:
as §1

For data set [4], the system named is MDCK. The data set can be described thus: Cytotoxicity against dog MDCK cells assessed as morphological alterations at 40 ug/mL incubated for 24 hrs followed by compound wash out measured after 24 hrs by microscopic analysis. The data set is classed as cell-based, Canis lupus familiaris. A digest of the protocol: as §1
For data set [5], the system named is Influenza A virus. The data set can be described thus: Antiviral activity against Influenza virus A/Puerto Rico/8/34 H1N1 infected in dog MDCK cells incubated at 1 hr post-infection measured after 24 hrs by hemagglutininating unit assay. Type of data set: functional, organism-based. The settings on record: A/Puerto Rico/8/1934(H1N1). A digest of the protocol:
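MDCK cells infected with PR8; 1 h after adsorption they were washed, and compound (5–20 μg/ml) or DMSO was added and kept on throughout. Virus released into the supernatant was titrated by HAU assay 24 h p.i. Yield is a percentage of control infected cells given 0.02% DMSO. Means of four experiments, each in duplicate.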

`CCCN1C/C(=C\c2ccc(O)c(O)c2)C(=O)/C(=C/c2ccc(O)c(O)c2)C1`: the Activity entry in data set [1], in data set [2] and in data set [3] was “Dose-dependent effect” throughout.
Consider `O=C(/C=C/c1ccc(O)c(O)c1)c1ccccc1`, for which the Activity entry in data set [1], in data set [2] and in data set [3] was “Dose-dependent effect” each time.
As for `CCOC(=O)C1C/C(=C\c2ccc(O)c(O)c2)C(=O)/C(=C/c2ccc(O)c(O)c2)C1` (stereo unspecified), the Activity result in data set [1], in data set [2] and in data set [3] was “Dose-dependent effect” in each case.
Take `O=C(/C=C/c1ccc(O)cc1)c1cc(O)cc(O)c1`: the Activity entry was “Non-toxic” in data set [1]; “Non-toxic” in data set [2]; “Non-toxic” in data set [3]; “Toxic” in data set [4]; “Dose-dependent effect” in data set [5].
Take `Cc1ccc(/C=C/C(=O)c2ccc(O)cc2O)cc1`: the Activity entry in data set [1], in data set [2] and in data set [3] was “Dose-dependent effect” in each case.
Turning to `O=C(/C=C/c1ccc(O)c(O)c1)c1ccc(O)cc1O` [BUTEIN], the Activity entry in data set [1], in data set [2] and in data set [3] was “Dose-dependent effect” in each case.
On to `COc1ccc(C(=O)/C=C/c2ccc(F)cc2)c(O)c1`, for which the Activity result in data set [1], in data set [2] and in data set [3] was “Dose-dependent effect” throughout.
With `O=C1/C(=C/c2ccc(O)c(O)c2)CCC/C1=C\c1ccc(O)c(O)c1`, the Activity result in data set [1], in data set [2] and in data set [3] was “Dose-dependent effect” in each case.
As to `O=C(/C=C/c1cc(O)cc(O)c1)c1ccc(O)cc1`, the Activity entry in data set [1], in data set [2] and in data set [3] was “Dose-dependent effect” in each case.
With `O=C(/C=C/c1ccc(Cl)cc1)c1ccccc1O`, the Activity entry is “Non-toxic” in data set [1]; “Non-toxic” in data set [2]; “Non-toxic” in data set [3]; “Toxic” in data set [4]; “Dose-dependent effect” in data set [5].
Turning to `Nc1cccc(C(=O)/C=C/c2ccc(O)c(O)c2)c1`, the Activity entry in data set [1], in data set [2] and in data set [3] was “Dose-dependent effect” throughout.
On to `O=C(/C=C/c1ccc(O)c(O)c1)c1ccc(O)cc1`, for which the Activity entry in data set [1], in data set [2] and in data set [3] was “Dose-dependent effect” throughout.
For the compound `COc1ccc(/C=C/C(=O)c2ccc(O)cc2O)cc1`, the Activity result in data set [1], in data set [2] and in data set [3] was “Dose-dependent effect” each time.
As to `O=C(/C=C/c1ccc(O)c(O)c1)/C=C/c1ccc(O)c(O)c1`, the Activity result in data set [1], in data set [2] and in data set [3] was “Dose-dependent effect” in each case.
